Values belong to the compound of their own block, whether it stands above or below them.
Experiments:
[1] = target: T1, C-C chemokine receptor type 2 (Homo sapiens, UniProt P41597); test: Antagonist activity at human CCR2 expressed in CHO cells assessed as inhibition of MCP1-induced [35S]-GTPgammaS binding after 3 hrs; type: functional, cell-based
Target sequence in this assay (P41597 whole entry): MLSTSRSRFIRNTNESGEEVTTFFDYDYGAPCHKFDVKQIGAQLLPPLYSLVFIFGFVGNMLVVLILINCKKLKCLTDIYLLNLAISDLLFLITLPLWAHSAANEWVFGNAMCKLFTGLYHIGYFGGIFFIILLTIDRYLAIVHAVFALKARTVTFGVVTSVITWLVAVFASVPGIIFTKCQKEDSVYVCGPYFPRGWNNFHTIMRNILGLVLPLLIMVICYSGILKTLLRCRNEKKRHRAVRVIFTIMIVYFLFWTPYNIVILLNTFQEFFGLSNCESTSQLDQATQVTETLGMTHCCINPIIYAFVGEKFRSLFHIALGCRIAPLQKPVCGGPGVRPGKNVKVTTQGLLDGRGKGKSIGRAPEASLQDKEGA

[2] = target: T1, C-C chemokine receptor type 2; test: Antagonist activity at CCR2 in human THP1 cells assessed as inhibition of CCL2-induced chemotaxis at 1 uM in presence of 0.1% human serum; type: functional, cell-based; conditions: THP-1
In short: (§1)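 Boyden chamber (48-well) chemotaxis of THP-1 cells stimulated with CCL2. Foetal bovine serum or human serum was added to the assay buffer.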
Target sequence in this assay (P41597 whole entry, looked up): as the sequence (P41597 whole entry) above

[3] = target: T1, C-C chemokine receptor type 2; test: Antagonist activity at CCR2 in human THP1 cells assessed as inhibition of CCL2-induced chemotaxis at 1 uM in presence of 1% human serum; type: functional, cell-based; conditions: THP-1; in short: as §1
Target sequence in this assay (P41597 whole entry, looked up): as the sequence (P41597 whole entry) above

[4] = Lipophilicity, log D of the compound; type: physicochemical; conditions: octanol/water
[5] = Oral bioavailability in rat; type: ADME, organism-based; conditions: in vivo
[6] = Half life in iv dosed in rat; type: ADME, organism-based; conditions: in vivo
[7] = Clearance in rat; type: ADME, organism-based; conditions: in vivo
[8] = organism: Rattus norvegicus; test: Volume of distribution in rat; type: ADME, organism-based; conditions: in vivo
[9] = target: T2, Cytochrome P450 1A2 (Homo sapiens, UniProt P05177); test: Inhibition of CYP1A2; type: ADME
T2 sequence (P05177 whole entry): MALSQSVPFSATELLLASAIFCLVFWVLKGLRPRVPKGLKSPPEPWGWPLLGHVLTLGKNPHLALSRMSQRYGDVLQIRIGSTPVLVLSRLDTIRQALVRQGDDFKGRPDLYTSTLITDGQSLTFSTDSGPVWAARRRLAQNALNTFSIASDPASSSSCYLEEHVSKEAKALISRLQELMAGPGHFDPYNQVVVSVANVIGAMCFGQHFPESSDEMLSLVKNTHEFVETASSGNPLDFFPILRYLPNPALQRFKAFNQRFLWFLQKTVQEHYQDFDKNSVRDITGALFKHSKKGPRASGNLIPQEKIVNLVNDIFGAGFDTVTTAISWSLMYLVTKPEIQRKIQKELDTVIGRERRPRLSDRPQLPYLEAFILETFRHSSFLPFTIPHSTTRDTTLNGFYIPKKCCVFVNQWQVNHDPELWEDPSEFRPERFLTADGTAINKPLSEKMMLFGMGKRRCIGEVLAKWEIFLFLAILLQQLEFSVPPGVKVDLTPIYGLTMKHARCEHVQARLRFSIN

[10] = target: Cytochrome P450 2C19 (Homo sapiens, UniProt P33261); test: Inhibition of CYP2C19; type: ADME
Cytochrome P450 2C19, sequence (P33261 whole entry): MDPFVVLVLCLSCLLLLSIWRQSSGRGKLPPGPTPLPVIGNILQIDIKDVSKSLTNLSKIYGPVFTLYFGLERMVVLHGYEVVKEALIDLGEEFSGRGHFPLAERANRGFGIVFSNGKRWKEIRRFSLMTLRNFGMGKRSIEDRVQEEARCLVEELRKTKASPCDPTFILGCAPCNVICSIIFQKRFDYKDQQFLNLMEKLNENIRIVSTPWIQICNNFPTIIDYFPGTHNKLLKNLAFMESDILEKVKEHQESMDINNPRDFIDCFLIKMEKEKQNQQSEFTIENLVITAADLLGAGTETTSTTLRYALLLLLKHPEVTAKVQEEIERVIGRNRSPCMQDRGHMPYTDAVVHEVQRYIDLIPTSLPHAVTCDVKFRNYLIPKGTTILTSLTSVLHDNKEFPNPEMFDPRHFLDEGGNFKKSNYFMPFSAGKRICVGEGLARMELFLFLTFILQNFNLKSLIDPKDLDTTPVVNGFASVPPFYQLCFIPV

[11] = target: Cytochrome P450 2C9 (Homo sapiens, UniProt P11712); test: Inhibition of CYP2C9; type: ADME
Cytochrome P450 2C9, sequence (P11712 whole entry): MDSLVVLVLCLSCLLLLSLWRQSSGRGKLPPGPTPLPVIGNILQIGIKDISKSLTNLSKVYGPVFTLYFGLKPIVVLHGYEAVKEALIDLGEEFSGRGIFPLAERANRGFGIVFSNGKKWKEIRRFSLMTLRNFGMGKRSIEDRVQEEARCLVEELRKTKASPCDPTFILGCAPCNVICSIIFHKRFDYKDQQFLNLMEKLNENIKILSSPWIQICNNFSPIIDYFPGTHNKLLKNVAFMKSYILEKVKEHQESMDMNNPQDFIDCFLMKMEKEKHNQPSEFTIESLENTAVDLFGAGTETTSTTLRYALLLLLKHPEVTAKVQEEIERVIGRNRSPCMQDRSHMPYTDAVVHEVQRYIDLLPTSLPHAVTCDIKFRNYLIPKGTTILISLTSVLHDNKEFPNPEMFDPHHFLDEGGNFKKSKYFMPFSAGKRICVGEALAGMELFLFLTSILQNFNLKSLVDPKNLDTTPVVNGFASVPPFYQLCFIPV

[12] = target: Cytochrome P450 2D6 (Homo sapiens, UniProt P10635); test: Inhibition of CYP2D6; type: ADME
Cytochrome P450 2D6, sequence (P10635 whole entry): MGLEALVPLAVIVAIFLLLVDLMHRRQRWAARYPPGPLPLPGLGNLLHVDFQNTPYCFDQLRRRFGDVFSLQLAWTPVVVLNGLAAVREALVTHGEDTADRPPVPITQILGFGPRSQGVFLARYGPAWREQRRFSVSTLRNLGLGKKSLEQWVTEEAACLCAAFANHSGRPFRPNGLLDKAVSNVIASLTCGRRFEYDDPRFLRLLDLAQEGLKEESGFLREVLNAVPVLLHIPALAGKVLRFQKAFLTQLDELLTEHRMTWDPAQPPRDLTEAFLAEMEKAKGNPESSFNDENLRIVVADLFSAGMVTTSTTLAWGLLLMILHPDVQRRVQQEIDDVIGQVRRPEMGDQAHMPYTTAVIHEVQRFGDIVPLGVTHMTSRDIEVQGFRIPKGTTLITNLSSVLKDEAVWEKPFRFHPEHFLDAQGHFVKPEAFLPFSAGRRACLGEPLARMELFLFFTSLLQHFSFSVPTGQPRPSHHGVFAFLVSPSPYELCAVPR

[13] = target: Cytochrome P450 3A4 (Homo sapiens, UniProt P08684); test: Inhibition of CYP3A4; type: ADME
Cytochrome P450 3A4, sequence (P08684 whole entry): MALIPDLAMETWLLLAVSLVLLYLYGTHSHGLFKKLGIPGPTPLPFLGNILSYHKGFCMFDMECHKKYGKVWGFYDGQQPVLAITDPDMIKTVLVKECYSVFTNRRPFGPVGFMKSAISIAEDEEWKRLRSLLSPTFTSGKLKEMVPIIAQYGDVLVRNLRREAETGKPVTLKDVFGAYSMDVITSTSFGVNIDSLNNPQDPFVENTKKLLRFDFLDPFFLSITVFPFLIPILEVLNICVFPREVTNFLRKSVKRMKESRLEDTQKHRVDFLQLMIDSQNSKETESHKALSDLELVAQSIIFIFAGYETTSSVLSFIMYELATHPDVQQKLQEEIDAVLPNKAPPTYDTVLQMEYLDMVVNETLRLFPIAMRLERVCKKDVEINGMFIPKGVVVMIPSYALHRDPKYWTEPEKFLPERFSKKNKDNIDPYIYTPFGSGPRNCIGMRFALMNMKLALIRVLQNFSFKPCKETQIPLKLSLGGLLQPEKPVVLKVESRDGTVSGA

[14] = target: T3, C-C chemokine receptor type 1 (Homo sapiens, UniProt P32246); test: Antagonist activity at human CCR1 assessed as inhibition of MIP-1-alpha-induced [35S]-GTPgammaS binding after 3 to 4 hrs; type: functional
T3 sequence (P32246 whole entry): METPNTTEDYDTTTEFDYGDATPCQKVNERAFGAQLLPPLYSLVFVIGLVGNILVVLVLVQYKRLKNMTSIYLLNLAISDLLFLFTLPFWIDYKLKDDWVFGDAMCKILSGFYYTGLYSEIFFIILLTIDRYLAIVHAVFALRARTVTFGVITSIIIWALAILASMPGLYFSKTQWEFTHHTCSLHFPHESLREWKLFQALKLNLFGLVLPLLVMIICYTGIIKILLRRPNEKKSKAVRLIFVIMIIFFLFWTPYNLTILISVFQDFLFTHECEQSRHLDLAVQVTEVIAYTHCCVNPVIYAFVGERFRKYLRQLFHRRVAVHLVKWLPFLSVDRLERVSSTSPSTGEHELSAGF

[15] = target: C-C chemokine receptor type 2 (Mus musculus, UniProt P51683); test: Antagonist activity at mouse CCR2; type: functional
C-C chemokine receptor type 2 (Mus musculus, UniProt P51683), sequence (P51683 whole entry): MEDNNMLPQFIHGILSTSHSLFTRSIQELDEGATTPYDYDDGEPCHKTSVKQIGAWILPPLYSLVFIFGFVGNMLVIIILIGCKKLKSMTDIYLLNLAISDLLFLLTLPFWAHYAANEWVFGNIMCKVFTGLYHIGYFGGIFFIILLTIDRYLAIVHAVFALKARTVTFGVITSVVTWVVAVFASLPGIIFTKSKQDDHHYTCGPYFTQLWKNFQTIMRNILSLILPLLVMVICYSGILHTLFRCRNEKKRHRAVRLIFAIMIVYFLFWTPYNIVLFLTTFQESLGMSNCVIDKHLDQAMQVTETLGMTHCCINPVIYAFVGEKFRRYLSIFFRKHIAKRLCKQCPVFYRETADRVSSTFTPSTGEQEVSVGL

[16] = target: T1, C-C chemokine receptor type 2; test: Antagonist activity at CCR2 in human THP1 cells assessed as inhibition of CCL2-induced chemotaxis at 10 uM in presence of 1% human serum; type: functional, cell-based; conditions: THP-1; in short: as §1
Target sequence in this assay (P41597 whole entry, looked up): as the sequence (P41597 whole entry) above

[17] = target: C-C chemokine receptor type 1 (Homo sapiens) (UniProt P32246); test: Antagonist activity at human CCR1
[18] = Half life in po dosed in rat; type: ADME, organism-based; conditions: in vivo
[19] = target: T4, C-C chemokine receptor type 4 (Homo sapiens, UniProt P51679); test: Antagonist activity at CCR4; type: functional
T4 sequence (P51679 whole entry): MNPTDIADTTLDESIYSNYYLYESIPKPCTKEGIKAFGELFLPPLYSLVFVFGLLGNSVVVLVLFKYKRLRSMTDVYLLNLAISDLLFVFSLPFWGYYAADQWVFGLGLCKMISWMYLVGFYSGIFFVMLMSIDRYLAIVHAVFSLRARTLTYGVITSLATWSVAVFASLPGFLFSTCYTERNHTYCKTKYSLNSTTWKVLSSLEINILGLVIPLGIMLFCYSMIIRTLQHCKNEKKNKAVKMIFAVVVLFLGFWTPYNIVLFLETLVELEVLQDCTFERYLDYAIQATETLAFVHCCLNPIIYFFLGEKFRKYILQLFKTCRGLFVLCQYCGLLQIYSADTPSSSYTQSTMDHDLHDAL

[20] = target: T5, C-C chemokine receptor type 5 (Homo sapiens, UniProt P51681); test: Antagonist activity at CCR5; type: functional
Target sequence in this assay (P51681 whole entry): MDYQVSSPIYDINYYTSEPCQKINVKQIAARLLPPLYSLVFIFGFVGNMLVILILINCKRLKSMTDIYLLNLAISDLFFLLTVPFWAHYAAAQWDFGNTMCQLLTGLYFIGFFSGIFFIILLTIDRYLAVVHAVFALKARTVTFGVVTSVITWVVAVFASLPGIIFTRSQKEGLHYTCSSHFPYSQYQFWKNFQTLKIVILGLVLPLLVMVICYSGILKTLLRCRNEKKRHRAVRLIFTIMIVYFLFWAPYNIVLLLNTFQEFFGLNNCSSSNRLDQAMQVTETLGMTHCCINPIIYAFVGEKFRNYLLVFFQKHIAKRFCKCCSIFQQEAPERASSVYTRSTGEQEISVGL

[21] = target: Voltage-gated inwardly rectifying potassium channel KCNH2 (Homo sapiens, UniProt Q12809); test: Binding affinity to human ERG by fluorescence-polarization binding assay
[22] = target: T5, C-C chemokine receptor type 5; test: Antagonist activity at CCR5 at 10 uM; type: functional; set-up: scale not given: the % may be the effect or the level left
Target sequence in this assay (P51681 whole entry, looked up): as the sequence (P51681 whole entry) above

Ki [1]: 50.1 nM
inhibition [2]: 43%
inhibition [3]: 12%
logD [4]: 1.5
SMILES: Cc1ncccc1Oc1ncc(C#N)cc1NS(=O)(=O)c1ccc(Cl)c(Cl)c1

Ki [1]: 12.6 nM
inhibition [2]: 55%
inhibition [3]: 0%
logD [4]: 3.1
bioavailability [5]: 58%
half-life [6]: 1.2 h
clearance [7]: 2.4 mL/min/kg
Vd [8]: 0.2 L/kg
IC50 [9]: > 100000 nM
IC50 [10]: 6610 nM
IC50 [11]: 1070 nM
IC50 [12]: > 100000 nM
IC50 [13]: 437 nM
SMILES: O=S(=O)(Nc1cc(Cl)cnc1Oc1cncc(Cl)c1)c1ccc(Cl)c(Cl)c1

Ki [1]: 126 nM
Ki [14]: 126 nM
Ki [15]: 1000 nM
SMILES: O=C(O)c1c(F)cccc1Oc1ccc(C(F)(F)F)cc1NS(=O)(=O)c1ccc(Cl)cc1

Ki [1]: 20 nM
inhibition [16]: 65%
Ki [17]: 158 nM
SMILES: O=C(O)c1ccccc1Oc1ccc(Cl)cc1NS(=O)(=O)c1ccc(Cl)cc1

Ki [1]: 398 nM
SMILES: O=C(O)c1ccccc1Oc1ncncc1NS(=O)(=O)c1ccc(Cl)c(Cl)c1

Ki [1]: 200 nM
SMILES: O=S(=O)(Nc1cc(Cl)cnc1Oc1cccnn1)c1ccc(Cl)c(Cl)c1

Ki [1]: 39.8 nM
inhibition [16]: 52%
Ki [17]: 251 nM
SMILES: O=C(O)c1ccccc1Oc1ccc(F)cc1NS(=O)(=O)c1ccc(Cl)cc1

Ki [1]: > 3160 nM
SMILES: CS(=O)(=O)c1ccc(Oc2ccccc2C(=O)O)c(NS(=O)(=O)c2ccc(Cl)cc2)c1

Ki [1]: 794 nM
SMILES: O=C(O)c1ccccc1Oc1nccnc1NS(=O)(=O)c1ccc(Cl)c(Cl)c1

Ki [1]: 50.1 nM
inhibition [2]: 15%
inhibition [3]: 0%
SMILES: O=C(O)c1ccccc1Oc1cnccc1NS(=O)(=O)c1ccc(Cl)c(Cl)c1

Ki [1]: 31.6 nM
Ki [14]: 126 nM
Ki [15]: 251 nM
SMILES: O=C(O)c1ccccc1Oc1c(F)cc(C(F)(F)F)cc1NS(=O)(=O)c1ccc(Cl)cc1

Ki [1]: 398 nM
SMILES: CS(=O)(=O)Nc1cc(Cl)ccc1Oc1ccccc1C(=O)O

Ki [1]: 794 nM
Ki [14]: 501 nM
Ki [15]: 1580 nM
SMILES: O=C(O)c1ccccc1Oc1ccc(C(F)(F)F)cc1NS(=O)(=O)c1ccc(Cl)cc1

Ki [1]: 158 nM
SMILES: O=C(O)c1ccccc1Oc1ccc(Cl)cc1NS(=O)(=O)c1ccccc1

bioavailability [5]: 70%
half-life [6]: 6.5 h
half-life [18]: 5.9 h
clearance [7]: 0.6 mL/min/kg
Vd [8]: 0.2 L/kg
IC50 [9]: 39800 nM
IC50 [10]: 11000 nM
IC50 [11]: 4170 nM
IC50 [12]: 53700 nM
IC50 [13]: 10000 nM
Ki [19]: 398 nM
IC50 [20]: 631 nM
SMILES: O=C(O)c1ccccc1Oc1ccc(Cl)cc1NS(=O)(=O)c1ccc(Cl)c(Cl)c1

Ki [1]: 25.1 nM
inhibition [2]: 31%
inhibition [3]: 0%
logD [4]: 2.1
bioavailability [5]: 37%
half-life [6]: 1.1 h
clearance [7]: 13 mL/min/kg
Vd [8]: 0.47 L/kg
Ki [19]: 1580 nM
Activity [22]: < 10%
SMILES: O=C(NCCO)c1ccccc1Oc1ncc(Cl)cc1NS(=O)(=O)c1ccc(Cl)c(Cl)c1
IC50 [21]: > 63100 nM
